ChEMBL document CHEMBL4330069, “Boosting the efficacy of anti-MRSA β-lactam antibiotics via an easily accessible, non-cytotoxic and orally bioavailable FtsZ inhibitor” (Eur J Med Chem, 2019)
≈ marks a conversion by molar mass, not a printed value. Values belong to the compound of their own block, whether it stands above or below them. Calls of active or inactive are those of the source. No cut-off for these calls is given here.

Assays:
Staphylococcus aureus [1] = assay: Antibacterial activity against Staphylococcus aureus ATCC BAA-41 at […] after 24 hrs by time kill assay; format: functional, organism-based
In short: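 Time-kill assay. S. aureus BAA-41 was grown in CA-MH broth to mid-log phase (OD595 0.8), then diluted to 5×10^5 CFU/mL. […] Samples were taken at 0–24 h and plated on drug-free CA-MH agar for 24 h. Triplicates.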

[2] = molecular target: T1, Cell division protein FtsZ (Staphylococcus aureus) (UniProt P0A031); assay: Inhibition of Staphylococcus aureus N-terminal 6His-tagged FtsZ polymerization expressed in Escherichia coli BL21 (DE3) at 100 uM relative to control
T1 sequence (whole entry): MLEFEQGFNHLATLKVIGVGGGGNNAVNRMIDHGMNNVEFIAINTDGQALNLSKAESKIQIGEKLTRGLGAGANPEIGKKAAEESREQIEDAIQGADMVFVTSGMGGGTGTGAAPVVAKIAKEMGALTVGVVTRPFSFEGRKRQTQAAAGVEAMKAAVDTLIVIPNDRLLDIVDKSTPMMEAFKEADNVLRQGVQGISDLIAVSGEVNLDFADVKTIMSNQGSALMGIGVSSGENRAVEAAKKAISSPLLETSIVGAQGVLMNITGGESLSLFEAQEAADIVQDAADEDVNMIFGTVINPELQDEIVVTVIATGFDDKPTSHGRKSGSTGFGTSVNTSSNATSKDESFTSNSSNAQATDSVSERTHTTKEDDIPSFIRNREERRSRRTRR
In short: (§1)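 Purified S. aureus FtsZ polymerization with GTP, followed as light scattering (absorbance 600 nm) over time. Compound was tested at 12.5–100 µM against a 1% DMSO vehicle, and inhibition was read at 500 s. Triplicate.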

[3] = molecular target: T1, Cell division protein FtsZ (Staphylococcus aureus); assay: Inhibition of Staphylococcus aureus N-terminal 6His-tagged FtsZ GTPase expressed in Escherichia coli BL21 (DE3) at 50 uM relative to control
[4] = molecular target: T1, Cell division protein FtsZ (Staphylococcus aureus); assay: Inhibition of Staphylococcus aureus N-terminal 6His-tagged FtsZ GTPase expressed in Escherichia coli BL21 (DE3) at 30 uM relative to control
Staphylococcus aureus [5] = assay: Synergistic bactericidal activity against Staphylococcus aureus ATCC BAA-41 at 1 to 16 times MIC in presence of methicillin up to 24 hrs by time kill assay; format: functional, organism-based
In short: (§2)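 Colony of strain grown 16 h in CA-MH broth at 37 °C with shaking, diluted 100-fold and grown to mid-log (OD595 0.8), then set at 5×10^5 CFU/mL. […] Sampled at 0, 2.5, 5, 7.5, 21, 24 h, diluted and plated on drug-free CA-MH agar, 24 h at 37 °C; triplicates.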

[6] = molecular target: T1, Cell division protein FtsZ (Staphylococcus aureus); assay: Inhibition of Staphylococcus aureus N-terminal 6His-tagged FtsZ GTPase expressed in Escherichia coli BL21 (DE3) at 100 uM relative to control
Staphylococcus aureus [7] = assay: Antibacterial activity against Staphylococcus aureus ATCC 29213 by broth microdilution assay; format: functional
In short: (§3)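 Broth microdilution per CLSI guidelines; compounds dissolved in DMSO; single agents tested; growth inhibition read by eye; run in duplicate (table footnote states at least triplicates).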

Staphylococcus aureus [8] = assay: Bactericidal activity against Staphylococcus aureus ATCC BAA-41 assessed as log reduction in bacterial growth at 2 to 4 times MIC up to 7 hrs by time kill assay; format: functional
In short: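 Mid-log S. aureus BAA-41 culture (OD595 0.8) diluted to 5×10^5 CFU/mL in CA-MH broth. […] Incubated at 37 °C with shaking at 250 rpm, sampled at 0, 2.5, 5, 7.5, 21 and 24 h, and plated on drug-free CA-MH agar for 24 h at 37 °C to count viable cells; triplicates.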

Escherichia coli = assay: Antibacterial activity against Escherichia coli ATCC 25922 by broth microdilution assay; format: functional; in short: as §3
[9] = Selective index, ratio of IC50 for mouse L929 cells to MIC for Staphylococcus aureus ATCC 29213
In short: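 Selectivity index calculated as L929 IC50 (μM) divided by S. aureus MIC (μM).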

L929 = assay: Cytotoxicity against mouse L929 cells by MTS assay; format: cell-based
In short: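 MTS assay on L929 mouse fibroblasts; IC50 reported as the average of three independent measurements.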

Staphylococcus aureus [10] = assay: Synergistic antibacterial activity against Staphylococcus aureus ATCC BAA-41 at 1 to 16 times MIC in presence of methicillin after 21 hrs by time kill assay; format: functional, organism-based; in short: as §2
[11] = molecular target: T1, Cell division protein FtsZ (Staphylococcus aureus); assay: Inhibition of Staphylococcus aureus N-terminal 6His-tagged FtsZ polymerization expressed in Escherichia coli BL21 (DE3) assessed as reduced strands at 100 uM in presence of GTP by TEM analysis
In short: (§4)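 Purified S. aureus FtsZ was incubated with GTP and compound at 0, 50 or 100 µM. Filaments were then imaged by transmission electron microscopy.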

[12] = molecular target: T1, Cell division protein FtsZ (Staphylococcus aureus); assay: Inhibition of Staphylococcus aureus N-terminal 6His-tagged FtsZ polymerization expressed in Escherichia coli BL21 (DE3) assessed as reduction in filament formation in presence of GTP by TEM analysis; in short: as §4
[13] = molecular target: T1, Cell division protein FtsZ (Staphylococcus aureus); assay: Inhibition of Staphylococcus aureus N-terminal 6His-tagged FtsZ polymerization expressed in Escherichia coli BL21 (DE3) at 50 uM relative to control; in short: as §1
[14] = molecular target: T1, Cell division protein FtsZ (Staphylococcus aureus); assay: Inhibition of Staphylococcus aureus N-terminal 6His-tagged FtsZ polymerization expressed in Escherichia coli BL21 (DE3); in short: as §1
[15] = molecular target: T1, Cell division protein FtsZ (Staphylococcus aureus); assay: Inhibition of Staphylococcus aureus N-terminal 6His-tagged FtsZ polymerization expressed in Escherichia coli BL21 (DE3) at 25 uM relative to control; in short: as §1
[16] = molecular target: T1, Cell division protein FtsZ (Staphylococcus aureus); assay: Inhibition of Staphylococcus aureus N-terminal 6His-tagged FtsZ polymerization expressed in Escherichia coli BL21 (DE3) assessed as single strands at 100 uM in presence of GTP by TEM analysis; in short: as §4
[17] = molecular target: T1, Cell division protein FtsZ (Staphylococcus aureus); assay: Inhibition of Staphylococcus aureus N-terminal 6His-tagged FtsZ polymerization expressed in Escherichia coli BL21 (DE3) assessed as short strands at 100 uM in presence of GTP by TEM analysis; in short: as §4
[18] = molecular target: T1, Cell division protein FtsZ (Staphylococcus aureus); assay: Inhibition of Staphylococcus aureus N-terminal 6His-tagged FtsZ polymerization expressed in Escherichia coli BL21 (DE3) assessed as thin strands at 100 uM in presence of GTP by TEM analysis; in short: as §4
[19] = molecular target: T1, Cell division protein FtsZ (Staphylococcus aureus); assay: Inhibition of Staphylococcus aureus N-terminal 6His-tagged FtsZ GTPase expressed in Escherichia coli BL21 (DE3) at 100 uM

inhibition [2]: Active
inhibition [3]: -29%
inhibition [4]: -47%
inhibition [6]: -15%
MIC (Staphylococcus aureus [7]): 1.6 µM (≈ 0.569 µg/mL)
MIC (Escherichia coli): > 64 µg/mL
Compound: NC(=O)c1c(F)ccc(OCc2nc3cc(Cl)cnc3s2)c1F
Activity (Staphylococcus aureus [1]): Active
Activity (Staphylococcus aureus [5]): Active
log(activity) (Staphylococcus aureus [8]): > 4
Selectivity Index [9]: >63
IC50 (L929): > 100 µM
Activity (Staphylococcus aureus [10]): Active

Compound: CCCCCCCCCNc1ccc(F)c(C(N)=O)c1F
inhibition [11]: Active
inhibition [12]: Dose-dependent effect
inhibition [13]: 39%
inhibition [14]: Dose-dependent effect
inhibition [15]: 34%
Activity (Staphylococcus aureus [1]): inactive
inhibition [16]: Active
inhibition [2]: 47%
inhibition [17]: Active
Activity (Staphylococcus aureus [5]): Active
inhibition [18]: Active
inhibition [19]: inactive
Activity (Staphylococcus aureus [10]): Active
